A selection: hits, their analogues and other compounds. The true share with any hit is near 1.3%.
TDP2 absorb: human TDP2 enzyme inhibitors, primary screen, biochemical, epi absorbance, recombinant enzyme | 370,000 tested, 0.34% active | inhibition, % at 12.8 µM | T5PNP hydrolysis, p-nitrophenol absorbance 415 nm;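 active = inhibition above the mean of all tested compounds plus 3 SD, set per campaign, cut at about 25% in these data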;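 also: 0% = DMSO with enzyme and 100% = buffer with substrate but no TDP2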
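System: recombinant human TDP2 / Amount: 120 nM TDP2 per well / Also added: 5 mM T5PNP chromogenic substrate / Doses: 12.8 µM single point, 1% DMSO / Incubation: 2 h at 37 °C / Detection: p-Nitrophenol epi absorbance / Evaluation: % inhibition relative to enzyme-containing and enzyme-free wells / Repeats: singlicate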
ASAP1 GAP inh: inhibitors of human ASAP1 ArfGAP activity, primary screen, biochemical, fluorescence polarization | 360,000 tested, 0.19% active | Arf-GAP with SH3 domain, ANK repeat and PH domain-containing protein 1 (Homo sapiens), … | inhibition, % at 16.5 µM | AID 624377, 2012 | ASAP1-stimulated ARF1 GTP hydrolysis, GDP FP detection;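 also: 0% = vehicle with enzyme and substrate and 100% = no enzyme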
LEDGF integ inh: blockers of LEDGF/p75-dependent integrase strand transfer – biochemical, TR-FRET, high throughput, primary screen; TR-FRET IN-LEDGF/p75 DNA integration, Eu/Cy5; inhibition, % at 3.7 µM; 370,000 tested, 0.64% active; AID 743269, 2014;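 active = inhibition above the screen-wide mean plus 3 SD, cut at about 13% in these data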;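 also: signal is the Cy5 over europium emission ratio at 671 and 618 nm; 0% = plate median of compound wells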
ARFGAP1 inh: inhibitors of rat ARFGAP1 GAP activity, primary screen, biochemical, fluorescence polarization, GDP tracer; inhibition, % at 16.5 µM; Arfgap1-stimulated ARF1 GTP hydrolysis, GDP FP detection; AID 651572, 2012; 360,000 tested, 0.26% active;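 active = inhibition above a per-plate limit, mean inhibition of low control wells plus 3 SD, cut at about 25% in these data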;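 also: 0% = DMSO wells with enzyme and 100% = wells lacking Arfgap1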
Target sequence (Q62848 1-136 limits assumed): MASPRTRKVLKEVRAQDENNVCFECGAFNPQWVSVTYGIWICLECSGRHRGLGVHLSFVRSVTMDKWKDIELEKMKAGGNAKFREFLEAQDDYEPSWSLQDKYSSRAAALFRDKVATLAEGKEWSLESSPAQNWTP
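Material: rat Arfgap1 catalytic domain, aa 1-136; also added: human ARF1(Δ1-17)-GTP substrate; compound dosing: one concentration, 16.5 µM, DMSO 1.26%; incubation: GTP hydrolysis reaction 2 h at 25 °C; measured by: Tracer-displacement fluorescence polarization with EDTA stop, 620/688 nm; evaluation: % inhibition from polarization; repeats: one replicate per compound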
Casp6 inh: human caspase-6 inhibitors, primary screen, biochemical, VEID-R110 fluorescence, single point, set 2; P55212; purified caspase-6, Z-VEID-R110 cleavage fluorescence; inhibition, % at 12.5 µM; 350,000 tested, 0.53% active; AID 686996, 2013;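 active = mean inhibition across replicates at least about 35%, with every replicate also reaching that limit, limit read from the data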;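 also: 0% = median of neutral control wells and 100% = no fluorescence left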
Target sequence (P55212 24-179 limits assumed): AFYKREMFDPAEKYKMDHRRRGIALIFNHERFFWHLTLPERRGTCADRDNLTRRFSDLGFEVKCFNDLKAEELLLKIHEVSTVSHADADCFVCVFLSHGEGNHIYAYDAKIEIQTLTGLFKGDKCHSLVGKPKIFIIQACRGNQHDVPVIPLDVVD
Target sequence (P55212 194-293 limits assumed): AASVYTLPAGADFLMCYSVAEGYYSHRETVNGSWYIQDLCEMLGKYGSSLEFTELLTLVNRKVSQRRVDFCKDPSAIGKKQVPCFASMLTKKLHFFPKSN
TDP2 inh conf: human TDP2 enzyme inhibitors, retest, confirmation, biochemical, epi absorbance, recombinant enzyme; shares compounds with TDP2 absorb; absorbance read-out; inhibition, % at 12.8 µM; 1,100 tested, 22% active;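 also: 0% = vehicle with enzyme and 100% = no enzyme buffer only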
An asterisk follows results filed as active; . = no result shown. Rule as the data show it, unless noted: active = inhibition above about 25%; inactive = the rest.

SMILES	TDP2 absorb	ASAP1 GAP inh	LEDGF integ inh	ARFGAP1 inh	Casp6 inh	TDP2 inh conf
CCN1CCN(c2sc(S(=O)(=O)CC)nc2S(=O)(=O)c2ccc(C)cc2)CC1	-2	1	-1	7	-1	.
O=C(Nc1ccccc1)/C(=C/c1ccc([N+](=O)[O-])cc1)NC(=O)c1ccco1	25*	1	3	-7	3	3
COc1ccc2c(-c3ccccc3)cc(SC(C)C(N)=O)nc2c1 (stereo unspecified)	2	-1	2	-4	0	.
CCc1cc2ccc(C)c(C)c2nc1SCC(=O)NNC(=O)c1ccco1	-7	5	-1	11	-5	.
COc1ccc(CNC(=O)CC(NC(N)=O)c2ccccc2Cl)cc1OC (stereo unspecified)	-2	-6	-4	7	-1	.
COC(=O)c1ccccc1NC(=S)N1CCC(N2CCCCC2)CC1	-6	9	-2	5	-9	.
CCc1ccc(NC(=S)Nc2cccc3cnccc23)cc1	38*	10	6	0	2	6
CCn1c(N)nc2c1c(=O)n(C)c(=O)n2C	6	-1	1	-1	0	.
Cc1cccc(/C=C2/Sc3ccc(C(=O)NCCN4CCCC4)cc3NC2=O)c1	-13	-1	-9	7	-76	.
COc1ccc(C2NN=C(c3c[nH]c4ccccc34)C2O)cc1 (stereo unspecified)	-2	-2	-1	4	-1	.
CCc1cc[n+](C2=C([O-])c3ccccc3C(=O)/C2=N\S(=O)(=O)c2cccs2)cc1	41*	10	8	18	4	40*
O=C(Nc1c(-c2ccccc2)[nH][nH]c1=O)c1cccs1	42*	-8	12	5	4	15
S=C(N/N=C/c1ccc2c(c1)OCO2)NC1CC2CCC1C2 (stereo unspecified)	26*	2	4	-3	4	7
COc1ccc(C)cc1NC(=O)CCNC(=O)c1ccco1	26*	-7	3	6	-3	8
CC(C)NC(=O)N(C)C[C@@H]1Oc2cc(C#CCN(C)C)ccc2S(=O)(=O)N([C@H](C)CO)C[C@@H]1C	.	.	.	.	2	.
COc1ccc(OC)c(S(=O)(=O)N2CCCCC2C(=O)N2CCN(c3ccccn3)CC2)c1 (stereo unspecified)	-11	5	4	12	.	.
COCCOC(=O)C1=C(C)NC2(O)c3ccccc3C(=O)C12O (stereo unspecified)	46*	14	-15	-8	.	8
COc1ccc2c3c([nH]c2c1)[C@@H](CO)N(C(=O)C1CCOCC1)CC31CN(S(C)(=O)=O)C1	.	.	.	.	3	.
Cc1ccc(C(=O)Cn2nnc(-c3ccccc3)n2)cc1	-3	-3	6	7	0	.
Cc1sc(NC(=O)Cn2c(=O)oc3ccccc32)nc1-c1ccc(Cl)cc1	4	-1	-4	16	0	.
O=C(c1cccnc1)N1C[C@H]2[C@@H](c3ccccc31)[C@H](CO)N2C(=O)Nc1ccccc1	.	.	.	.	1	.
C/C(=N\NC(=O)CNC(=O)c1ccc(Br)cc1)c1ccco1	36*	-12	0	0	3	-9
Brc1cccc(OCCCNC2CCCC2)c1	26*	6	2	4	-3	-7
CC(C)NC(=O)C(=O)Nc1cc2c3c(c1)C(C)C(=O)N3CCC2 (stereo unspecified)	34*	-3	1	-9	-3	-4
CC(C)CNC(=O)COC(=O)c1cc(S(=O)(=O)N2CCCCC2)ccc1N1CCOCC1	-10	-1	2	3	.	.
Cc1ccc(C(=O)NCC(=O)Nc2ccc(F)c(F)c2F)cc1	-10	5	-4	9	3	.

Compound activity as filed in PubChem BioAssay.
